Source: PMC8268672 (Bioorganic Chemistry, 2021)
pEC50: −log10 of the molar value. ≈ marks a conversion by molar mass, not a printed value. Where two headings read alike, the source gives them in different places.

Columns and labels:
[1] = test system: Aspergillus niger (NCIM 2191); test: MIC, broth microdilution; format: cell-based; settings: NCIM2191, read-out: Minimum inhibitory concentration (MIC), AN
Procedure, shortened: (§1)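 Antifungal MICs by CLSI broth microdilution in Sabouraud liquid medium. Test compounds and standard drugs are serially diluted two-fold from 512 to 0.25. The fungal broth culture is grown 24 h at 35 °C to a 0.5 McFarland turbidity, then adjusted with sterile solution to the final inoculum.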

[2] = test system: Escherichia coli (ATCC 8739); test: MIC, broth microdilution; format: cell-based; settings: ATCC8739, read-out: Minimum inhibitory concentration (MIC), EC
Procedure, shortened: (§2)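 Broth microdilution per CLSI in Mueller-Hinton broth, using two-fold serial dilutions of test compound and reference drugs from 512 to 0.25. Bacterial broth cultures were grown 2-6 h to 0.5 McFarland turbidity, then diluted with sterile solution to the final inoculum. MIC is reported in µg/mL.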

[3] = test system: Candida albicans (NCIM 2087); test: Agar disk diffusion, inhibition zone; format: cell-based; settings: 100 µg/8 mm disc, triplicate, mean ± SD
[4] = test system: Aspergillus fumigatus (NCIM 2081); test: MIC, broth microdilution; format: cell-based; settings: NCIM2081, read-out: Minimum inhibitory concentration (MIC), AF
Procedure, shortened: as §1

[5] = test system: Madin Darby canine kidney (MDCK) cells; settings: dog
[6] = test system: Staphylococcus aureus (ATCC 29213); test: MIC, broth microdilution; format: cell-based; settings: ATCC29213, read-out: Minimum inhibitory concentration (MIC), SA
Procedure, shortened: (§3)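 Antibacterial MICs by CLSI broth microdilution in Mueller-Hinton broth. Test compounds and standard drugs are serially diluted two-fold from 512 to 0.25. The bacterial broth culture is grown 2-6 h to a 0.5 McFarland turbidity, then adjusted with sterile solution to the final inoculum.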

[7] = test system: Punta Toro virus; test: CPE reduction assay in Vero cells; format: cell-based; settings: read-out: Antiviral EC50, Punta Toro virus
[8] = test system: Yellow Fever virus; test: microbe, parasite or virus in culture; format: cell-based; settings: Yellow fever virus, Vero, read-out: Antiviral EC50, Yellow Fever virus
[9] = test system: Bacillus cereus (NCIM-2458); test: Agar disk diffusion, inhibition zone; format: cell-based; settings: 100 µg/8 mm disc, triplicate, mean ± SD
[10] = test system: Bacillus cereus (NCIM-2458); test: MIC, broth microdilution; format: cell-based; settings: NCIM2458, read-out: Minimum inhibitory concentration (MIC), BC
Procedure, shortened: as §2

[11] = test system: Cryptococcus neoformans (ATCC 9011); test: MIC, broth microdilution; format: cell-based; settings: ATCC9011, read-out: Minimum inhibitory concentration (MIC), CN
Procedure, shortened: as §1

[12] = test system: Aspergillus niger (NCIM 2191); test: Agar disk diffusion, inhibition zone; format: cell-based; settings: 100 µg/8 mm disc, triplicate, mean ± SD
Procedure, shortened: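 For the fungal strain, discs soaked in test compound solution (DMSO stock diluted with distilled water) sat on seeded Mueller-Hinton agar. Clotrimazole was the reference. Incubation ran 48 h at 35 °C, in triplicate. Zone of growth inhibition recorded in mm as the mean diameter around each disc.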

[13] = test system: Lactobacillus casei (NCIM-2651); test: Agar disk diffusion, inhibition zone; format: cell-based; settings: 100 µg/8 mm disc, triplicate, mean ± SD
[14] = test system: Aspergillus fumigatus (NCIM 2081); test: Agar disk diffusion, inhibition zone; format: cell-based; settings: 100 µg/8 mm disc, triplicate, mean ± SD
[15] = test system: Streptococcus pneumonia (ATCC 49619); test: Agar disk diffusion, inhibition zone; format: cell-based; settings: 100 µg/8 mm disc, triplicate, mean ± SD
[16] = test system: Para-influenza-3 virus; test: CPE reduction assay in Vero cells; format: cell-based, Parainfluenza-3 virus; settings: Vero, read-out: Antiviral EC50, Para-influenza-3 virus
[17] = test system: Coxsackie virus B4; test: CPE reduction assay in Vero cells; format: cell-based; settings: Enterovirus B, read-out: Antiviral EC50, Coxsackie virus B4
[18] = test system: Vero cells; settings: Vero cell cultures; microscopically detectable alteration of normal cell morphology
[19] = test system: Klebsiella aerogenes (NCIM-2098); test: MIC, broth microdilution; format: cell-based; settings: NCIM2098, read-out: Minimum inhibitory concentration (MIC), KA
Procedure, shortened: as §3

[20] = test system: Staphylococcus aureus (ATCC 29213); test: Agar disk diffusion, inhibition zone; format: cell-based; settings: 100 µg/8 mm disc, triplicate, mean ± SD
Procedure, shortened: (§4)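 Agar disk diffusion on Mueller-Hinton agar plates seeded with a standard bacterial suspension. Test compound stock in DMSO, diluted with distilled water; 8 mm sterile filter-paper discs soaked in the solution. Ampicillin was the reference. Plates incubated at 35 °C for 24 h, in triplicate. Read-out is the average inhibition-zone diameter (mm) around each disc.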

[21] = test system: Adeno virus-2; test: CPE reduction assay in HEL cells; format: cell-based; settings: read-out: Antiviral EC50, Adeno virus-2
[22] = test system: Escherichia coli (ATCC 8739); test: Agar disk diffusion, inhibition zone; format: cell-based; settings: 100 µg/8 mm disc, triplicate, mean ± SD
Procedure, shortened: as §4

[23] = test system: Reovirus-1; test: CPE reduction assay in Vero cells; format: cell-based; settings: read-out: Antiviral EC50, Reovirus-1
[24] = test system: Cryptococcus neoformans (ATCC 9011); test: Agar disk diffusion, inhibition zone; format: cell-based; settings: 100 µg/8 mm disc, triplicate, mean ± SD
[25] = test system: MT4 cells; settings: MT4 cell cultures; colorimetric MTT cell viability assay
[26] = test system: Sindbis virus; test: CPE reduction assay in Vero cells; format: cell-based; settings: read-out: Antiviral EC50, Sindbis virus
[27] = test system: Vaccinia virus; test: microbe, parasite or virus in culture; format: cell-based; settings: Orthopoxvirus vaccinia, HEL, read-out: Antiviral EC50, Vaccinia virus
[28] = test system: Human embryonic lung (HEL) cells; settings: HEL cell cultures; microscopically detectable alteration of normal cell morphology
[29] = test system: Salmonella typhimurium (NCIM-2501); test: Agar disk diffusion, inhibition zone; format: cell-based; settings: 100 µg/8 mm disc, triplicate, mean ± SD
[30] = test system: Pseudomonas aeruginosa (MCCB 0035); test: Agar disk diffusion, inhibition zone; format: cell-based; settings: 100 µg/8 mm disc, triplicate, mean ± SD
[31] = test system: Influenza A/H1N1 A/Ned/378/05; test: CPE reduction assay in MDCK cells; format: cell-based; settings: Influenza A virus
[32] = test system: Pseudomonas aeruginosa (MCCB 0035); test: MIC, broth microdilution; format: cell-based; settings: read-out: Minimum inhibitory concentration (MIC), PA
Procedure, shortened: as §2

[33] = test system: Influenza B B/Ned/537/05; test: CPE reduction assay in MDCK cells; format: cell-based; settings: Influenza B virus, read-out: Antiviral EC50, Influenza B B/Ned/537/05, MTS
[34] = test system: Klebsiella aerogenes (NCIM-2098); test: Agar disk diffusion, inhibition zone; format: cell-based; settings: 100 µg/8 mm disc, triplicate, mean ± SD
[35] = test system: Candida albicans (NCIM 2087); test: MIC, broth microdilution; format: cell-based; settings: NCIM2087, read-out: Minimum inhibitory concentration (MIC), CA
Procedure, shortened: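 CLSI broth microdilution in Sabouraud liquid medium, with test compound two-fold serially diluted from 512 to 0.25. Fungal broth culture grown 24 h at 35 °C to 0.5 McFarland turbidity, then adjusted with sterile solution to a final […] inoculum. MIC expressed in µg/mL.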

[36] = test system: Influenza A/H3N2 A/HK/7/87; test: CPE reduction assay in MDCK cells; format: cell-based; settings: Influenza A virus
[37] = test system: Human Coronavirus (229E); test: CPE reduction assay in HEL cells; format: cell-based; settings: read-out: Antiviral EC50, Human Coronavirus (229E)
[38] = read-out: Antiviral EC50, Influenza A/H1N1 A/Ned/378/05, MTS
[39] = read-out: Antiviral EC50, Influenza A/H1N1 A/Ned/378/05, visual CPE score
[40] = read-out: Antiviral EC50, Influenza A/H3N2 A/HK/7/87, MTS
[41] = read-out: Antiviral EC50, Influenza A/H3N2 A/HK/7/87, visual CPE score

## Cc1ccc(S(=O)(=O)N2C(=O)CSC2c2ccccc2Cl)cc1 (stereo not drawn) [5e, 2-(2-Chlorophenyl)-3-[(4-methylphenyl)sulfonyl]-1,3-thiazolidin-4-one]
[1]
  MIC: 32 µg/mL (≈ 87 µM)
[2]
  MIC: 16 µg/mL (≈ 43.5 µM)
[3]
  Diameter of growth inhibition zone, CA: 10.8 ± 1.5 mm
[4]
  MIC: 64 µg/mL (≈ 174 µM)
[5]
  Cytotoxicity, Minimum cytotoxic conc.: >100 µM
[6]
  MIC: 64 µg/mL (≈ 174 µM)
[7]
  pEC50: < 4.00
[8]
  pEC50: < 4.00
[9]
  Diameter of growth inhibition zone, BC: 10 ± 0.7 mm
[10]
  MIC: 64 µg/mL (≈ 174 µM)
[11]
  MIC: 16 µg/mL (≈ 43.5 µM)
[12]
  Diameter of growth inhibition zone, AN: 10.2 ± 0.9 mm
[13]
  Diameter of growth inhibition zone, LC: 14 ± 0.3 mm
[14]
  Diameter of growth inhibition zone, AF: 9.6 ± 1.2 mm
[15]
  Diameter of growth inhibition zone, SP: 10 ± 1.32 mm
[16]
  pEC50: < 4.00
[17]
  pEC50: < 4.00
[18]
  Minimum cytotoxic conc.: >100 µM
[19]
  MIC: 32 µg/mL (≈ 87 µM)
[20]
  Diameter of growth inhibition zone, SA: 17 ± 3.6 mm
[21]
  pEC50: < 4.00
[22]
  Diameter of growth inhibition zone, EC: 19 ± 0.69 mm
[23]
  pEC50: < 4.00
[24]
  Diameter of growth inhibition zone, CN: 12 ± 0.9 mm
[25]
  Minimum cytotoxic conc.: >125 µM
[26]
  pEC50: < 4.00
[27]
  pEC50: < 4.00
[28]
  Minimum cytotoxic conc.: >100 µM
[29]
  Diameter of growth inhibition zone, ST: 10 ± 0.72 mm
[30]
  Diameter of growth inhibition zone, PA: 18 ± 0.55 mm
[31]; [38]
  pEC50: < 4.00
[31]; [39]
  pEC50: < 4.00
[32]
  MIC: 32 µg/mL (≈ 87 µM)
[33]
  pEC50: < 4.00
[34]
  Diameter of growth inhibition zone, KA: 12 ± 0.5 mm
[35]
  MIC: 32 µg/mL (≈ 87 µM)
[36]; [40]
  pEC50: < 4.00
[36]; [41]
  pEC50: < 4.00
[37]
  pEC50: < 4.00

## Cc1ccc(S(=O)(=O)N2C(=O)CSC2c2ccccc2[N+](=O)[O-])cc1 (stereo not drawn) [5o, 3-[(4-Methylphenyl)sulfonyl]-2-(2-nitrophenyl)-1,3-thiazolidin-4-one]
[1]
  MIC: 16 µg/mL (≈ 42.3 µM)
[2]
  MIC: 16 µg/mL (≈ 42.3 µM)
[3]
  Diameter of growth inhibition zone, CA: 20 ± 1.1 mm
[4]
  MIC: 16 µg/mL (≈ 42.3 µM)
[5]
  Cytotoxicity, Minimum cytotoxic conc.: >100 µM
[6]
  MIC: 16 µg/mL (≈ 42.3 µM)
[7]
  pEC50: < 4.00
[8]
  pEC50: < 4.00
[9]
  Diameter of growth inhibition zone, BC: 10 ± 0.6 mm
[10]
  MIC: 64 µg/mL (≈ 169 µM)
[11]
  MIC: 2 µg/mL (≈ 5.28 µM)
[12]
  Diameter of growth inhibition zone, AN: 19 ± 1.5 mm
[13]
  Diameter of growth inhibition zone, LC: 12 ± 0.66 mm
[14]
  Diameter of growth inhibition zone, AF: 18 ± 0.9 mm
[15]
  Diameter of growth inhibition zone, SP: 10 ± 1.5 mm
[16]
  pEC50: < 4.00
[17]
  pEC50: < 4.00
[18]
  Minimum cytotoxic conc.: >100 µM
[19]
  MIC: 32 µg/mL (≈ 84.6 µM)
[20]
  Diameter of growth inhibition zone, SA: 15 ± 1.5 mm
[21]
  pEC50: < 4.00
[22]
  Diameter of growth inhibition zone, EC: 16 ± 0.9 mm
[23]
  pEC50: < 4.00
[24]
  Diameter of growth inhibition zone, CN: 19 ± 1.2 mm
[25]
  Minimum cytotoxic conc.: >125 µM
[26]
  pEC50: < 4.00
[27]
  pEC50: < 4.00
[28]
  Minimum cytotoxic conc.: >100 µM
[29]
  Diameter of growth inhibition zone, ST: 10 ± 0.8 mm
[30]
  Diameter of growth inhibition zone, PA: 15 ± 1.1 mm
[31]; [38]
  pEC50: < 4.00
[31]; [39]
  pEC50: < 4.00
[32]
  MIC: 32 µg/mL (≈ 84.6 µM)
[33]
  pEC50: < 4.00
[34]
  Diameter of growth inhibition zone, KA: 12 ± 0.34 mm
[35]
  MIC: 8 µg/mL (≈ 21.1 µM)
[36]; [40]
  pEC50: < 4.00
[36]; [41]
  pEC50: < 4.00
[37]
  pEC50: < 4.00
